Data published in the RNAGym collection of RNA variant scans (doi:10.1126/science.aae0568).
This sample holds only a part of the variants without activity.

B1: tRNA (parent)
chain: GUUCCGUUGGCGUAAUGGUAACGCGUCUCCCUCCUAAGGAGAAGACUGCGGGUUCGAGUCCCGUACGGAACG

Variants of: B1
Test: yeast fitness relative to wild type (ratio to wild type); higher = fitter; tRNA-Arg(CCU), competitive growth, 37 C, YPD
Outline: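 Variants of the tRNA-Arg(CCU) gene, chemically synthesised with a 3% per-site mutation rate at 69 sites, were placed at the native genomic locus in Saccharomyces cerevisiae. The pooled strains were competed in YPD at 37°C for 24 hours in six parallel replicates. Gene amplicons from the start population and from each end population were read by 100-nucleotide paired-end sequencing. Darwinian fitness relative to wild type came from changes in genotype frequencies; genotypes needed ≥ 100 starting reads, and estimates < 0.5 were set to 0.5.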

Variant | yeast fitness
GUUCCGUUGGCGUAAUGGUAACGCGUCUCCCUCGUAAGGAGAAGACUGCGGGUUAGAGUCCCGUAUGGAACG [C34G C55A C66U] | ≤ 0.5
GUUCCGUUGGCGUAAUGGUAACGCGUCUCCCUCGUAAGGAGGAGACUCCGGGUUCGAGUCCCGUACGGAACG [C34G A42G G48C] | 0.531
GUUCCGUUGGCGUAAUGGUAACGCGUCUCCCUCGUAAGGAGCAGACUGCGGGUUAGAGUUCCGUACGGAACG [C34G A42C C55A C60U] | ≤ 0.5
GUUCCGUUGGCGUAAUGGUAACGCGUCUCCCUCGUAUGGAGAAGACUGGGGGUUCGGGUCCCGUGUGGAACG [C34G A37U C49G A57G A65G C66U] | ≤ 0.5
GUUCCGUUGGCGUAAUGGUAACGCGUCUCCCUCAUAAGGAGAAGACCGCGGGUUCGAGUCCCGUACGGAGCG [C34A U47C A70G] | 0.612
GUUCCGUUGGCGUAAUGGUAACGCGUCUCCCUCGUAAGGUGACGACUGGAGGUUCGAGUUCCGUACGGAACG [C34G A40U A43C C49G G50A C60U] | ≤ 0.5
GUUCCGUUGGCGUAAUGGUAACGCGUCUCCCUCGUAAGGAGAAGACUGCGGGUUCGAGUCCCGUUCGGAGCG [C34G A65U A70G] | ≤ 0.5
GUUCCGUUGGCGUAAUGGUAACGCGUCUCCCUCGUAAGGAGAAGACUGCGGGUUCGAGUCCCGUACGGCACG [C34G A69C] | 0.589
GUUCCGUUGGCGUAAUGGUAACGCGUCUCCCUCGUAAGGAGAAGACUGCGGGUUCGAGUCCCGUACGGUACG [C34G A69U] | 0.631
GUUCCGUUGGCGUAAUGGUAACGCGUCUCCCUCGUAAGGAGAAGACUGGGGGUUCGAGUCCCGUGCGGAACG [C34G C49G A65G] | ≤ 0.5
GUUCCGUUGGCGUAAUGGUAACGCGUCUCCCUCGUAAGGAGAAGAAUGCGGGUUCGAGUCCUGUACGGCACG [C34G C46A C62U A69C] | ≤ 0.5
GUUCCGUUGGCGUAAUGGUAACGCGUCUCCCUCGUAAGGCGAAGACUGCGGGUUCGAGUCCUGUACGGUACG [C34G A40C C62U A69U] | 0.573
GUUCCGUUGGCGUAAUGGUAACGCGUCUCCCUCGUAAGGAGAAGACUGCGGGUUGGAGCUCCGUACGGAACG [C34G C55G U59C C60U] | ≤ 0.5
GUUCCGUUGGCGUAAUGGUAACGCGUCUCCCUCGUACGGAGAACACUGCGGGUUCGAGUCCCGUACGGAACG [C34G A37C G44C] | ≤ 0.5
GUUCCGUUGGCGUAAUGGUAACGCGUCUCCCUCGUGAGGAGAAGACUGCGGGUUCGAGUGCCGUACGGAACG [C34G A36G C60G] | 0.642
GUUCCGUUGGCGUAAUGGUAACGCGUCUCCCUCGUAAGGAGAUGACUGAGGGUUCGAGUCCCGUACGGUACG [C34G A43U C49A A69U] | 0.584
GUUCCGUUGGCGUAAUGGUAACGCGUCUCCCUCGUAAGGAGAAGAUUGCGGGUUCGAGUCCCGUACGGAACG [C34G C46U] | 0.616
GUUCCGUUGGCGUAAUGGUAACGCGUCUCCCUCGUAAGGAGAAGAAUGCGGGUUCGAGUCCCGUACGGAACG [C34G C46A] | 0.615
GUUCCGUUGGCGUAAUGGUAACGCGUCUCCCUCGUCAGGAGAAGACUGCGGGUUCGAGUCCCGUACGGAACG [C34G A36C] | ≤ 0.5

Variant | yeast fitness
GUUCCGUUGGCGUAAUGGUAACGCGUCUCCCUCGUGAGGAGAAGACUGCGGGUUCGAGUCCCGUACGGAACG [C34G A36G] | 0.644
GUUCCGUUGGCGUAAUGGUAACGCGUCUCCCUCGUUAGGAGAAGACUGCGGGUUCGAGUCCUGUACGGAACG [C34G A36U C62U] | ≤ 0.5
GUUCCGUUGGCGUAAUGGUAACGCGUCUCCCUCGUAAGGAGAAGACUGCGGGUUCGAGUCCCGUACGGAACG [C34G] | 0.65
GUUCCGUUGGCGUAAUGGUAACGCGUCUCCCUCGUAAGGAGAAGACUGCGGGUUCGAGUCCCGUGCGGAACG [C34G A65G] | 0.765
GUUCCGUUGGCGUAAUGGUAACGCGUCUCCCUCGUAAGGAGAAGACUGCGGGUUCGAGUCCCGUUCGGAACG [C34G A65U] | 0.581
GUUCCGUUGGCGUAAUGGUAACGCGUCUCCCUCGUAAGGAGAAGACUGCGGGUUCGAGUCCCGUCCGGAACG [C34G A65C] | 0.65
GUUCCGUUGGCGUAAUGGUAACGCGUCUCCCUCGUAAGGAGAAGACUGCGGGUUCGGGUCCCGUGUGGAACG [C34G A57G A65G C66U] | 0.58
GUUCCGUUGGCGUAAUGGUAACGCGUCUCCCUCGUAAGGAGGACACUGCGGGUUCGAGUCCCGUAAGGAACG [C34G A42G G44C C66A] | ≤ 0.5
GUUCCGUUGGCGUAAUGGUAACGCGUCUCCCUCGUAGGGAGAAGACUGCGGGUUCGAGUCCCGUGCGGAACG [C34G A37G A65G] | 0.966
GUUCCGUUGGCGUAAUGGUAACGCGUCUCCCUCGUAAGGAGGAGACUGAGGGUUCGAGUCCCGUACGGAACG [C34G A42G C49A] | ≤ 0.5
GUUCCGUUGGCGUAAUGGUAACGCGUCUCCCUCAUAAGGAGAAGACUGCGGGAUCGAGUCCCGUACAGAACG [C34A U53A G67A] | ≤ 0.5
GUUCCGUUGGCGUAAUGGUAACGCGUCUCCCUCGUAAGGAGUAGACUGCGGGUUCGAGUCUCGUACGGAACG [C34G A42U C61U] | ≤ 0.5
GUUCCGUUGGCGUAAUGGUAACGCGUCUCCCUCGUAAGGAGAAGACUGAAGGUUCGAGUCCCGUACGGAACG [C34G C49A G50A] | ≤ 0.5
GUUCCGUUGGCGUAAUGGUAACGCGUCUCCCUCGUACGGAGAAGACUGCGGGUUCGACUCCCGUACGGAACG [C34G A37C G58C] | ≤ 0.5
GUUCCGUUGGCGUAAUGGUAACGCGUCUCCCUCGUAAGGAGAAGUCUGCGGGUUCGAGUCCCGUACGGAACG [C34G A45U] | 0.567
GUUCCGUUGGCGUAAUGGUAACGCGUCUCCCUCGUAAGGAGUAGACUGCGGGUUCGAGUCCCGUACGCAACG [C34G A42U G68C] | ≤ 0.5
GUUCCGUUGGCGUAAUGGUAACGCGUCUCCCUCGUAAGGAGACGACUGCGGGUUCGAGUCCCGUACGGAACG [C34G A43C] | 0.594
GUUCCGUUGGCGUAAUGGUAACGCGUCUCCCUCGUAAGGAGAUGACUGCGGGUUCGAGUCCCGUACGGAACG [C34G A43U] | 0.625
GUUCCGUUGGCGUAAUGGUAACGCGUCUCCCUCGUAAGGAGACGACUGCCGGUUCGAGUCCCGUACGGAACG [C34G A43C G50C] | ≤ 0.5
